In ChEMBL document CHEMBL1137747, “Fullerene derivatized s-triazine analogues as antimicrobial agents” (2009):
In brackets after ≈: the same amount, converted by molar mass. Activity calls are given as the source filed them. No cut-off for these calls is given here.

Key:
[1] = test system: Bacillus pumilus; experiment: Antibacterial activity against Bacillus pumilus at 100 ug/ml by disk diffusion method; type: functional; conditions: read-out: IZ
Procedure, shortened: (§1)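 Agar disc diffusion on nutrient agar plates. Inoculum of […] (0.5 McFarland) spread evenly over the agar surface. Whatman filter paper discs, 6.25 mm diameter, dry-heat sterilized at 140 °C for 1 h, soaked in test solution and placed on the agar. Plates inverted and incubated 24 h at 37 °C. Solvent and growth controls and a ciprofloxacin reference run alongside. Inhibition zones measured.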

[2] = test system: Klebsiella pneumoniae; experiment: Antibacterial activity against Klebsiella pneumoniae at 100 ug/ml by disk diffusion method; type: functional; conditions: for zone of inhibition at 100 µg/mL: read-out: IZ; procedure, shortened: as §1
[3] = test system: Bacillus subtilis; experiment: Antibacterial activity against Bacillus subtilis at 100 ug/ml by disk diffusion method; type: functional; conditions: read-out: IZ; procedure, shortened: as §1
[4] = test system: Staphylococcus aureus; experiment: Antibacterial activity against Staphylococcus aureus at 100 ug/ml by disk diffusion method; type: functional; conditions: read-out: IZ; procedure, shortened: as §1
[5] = test system: Pseudomonas aeruginosa; experiment: Antibacterial activity against Pseudomonas aeruginosa at 100 ug/ml by disk diffusion method; type: functional; conditions: for zone of inhibition at 100 µg/mL: read-out: IZ; procedure, shortened: as §1
[6] = test system: Escherichia coli; experiment: Antibacterial activity against Escherichia coli at 100 ug/ml by disk diffusion method; type: functional; conditions: for zone of inhibition at 100 µg/mL: read-out: IZ; procedure, shortened: as §1
[7] = test system: Bacillus subtilis; experiment: Antibacterial activity against Bacillus subtilis by broth dilution technique
[8] = test system: Bacillus pumilus; experiment: Antibacterial activity against Bacillus pumilus by broth dilution technique
[9] = test system: Klebsiella pneumoniae; experiment: Antibacterial activity against Klebsiella pneumoniae by broth dilution technique

Question: With `CN(C)c1nc(N/N=C/c2ccc(C=O)cc2)nc(N(C)C)n1` as the compound, how does the zone of inhibition at 100 µg/mL [1] read?
Answer: 10 mm

Question: And the “inhibition zone (IZ)” value [2]?
Answer: inactive

Question: What about the zone of inhibition at 100 µg/mL [3] of the same compound?
Answer: 10 mm

Question: What about the zone of inhibition at 100 µg/mL [4] of the same compound?
Answer: 9 mm

Question: What about the “inhibition zone (IZ)” value [5] of the same compound?
Answer: inactive

Question: What about the “inhibition zone (IZ)” value [6] of the same compound?
Answer: inactive

Question: Which zone of inhibition at 100 µg/mL [1] does the source give for `CNc1nc(NC)nc(N/N=C/c2ccc(C=O)cc2)n1` here?
Answer: 10 mm

Question: What about the zone of inhibition at 100 µg/mL [2] of the same compound?
Answer: 14 mm

Question: What about the zone of inhibition at 100 µg/mL [3] of the same compound?
Answer: 12 mm

Question: And the zone of inhibition at 100 µg/mL [4]?
Answer: 11 mm

Question: And the zone of inhibition at 100 µg/mL [5]?
Answer: 11 mm

Question: What about the zone of inhibition at 100 µg/mL [6] of the same compound?
Answer: 14 mm

Question: What does the source list for `Nc1nc(N)nc(N/N=C/c2ccc(C=O)cc2)n1`?
Answer: zone of inhibition at 100 µg/mL [1]: 15 mm; inhibition zone (IZ) [2]: inactive; zone of inhibition at 100 µg/mL [3]: 16 mm; zone of inhibition at 100 µg/mL [4]: 9 mm; zone of inhibition at 100 µg/mL [5]: 11 mm; zone of inhibition at 100 µg/mL [6]: 15 mm

Question: What does the source list for `CNc1nc(N)nc(N/N=C/c2ccc(C=O)cc2)n1`?
Answer: zone of inhibition at 100 µg/mL [1]: 13 mm; zone of inhibition at 100 µg/mL [2]: 15 mm; zone of inhibition at 100 µg/mL [3]: 18 mm; zone of inhibition at 100 µg/mL [4]: 9 mm; zone of inhibition at 100 µg/mL [5]: 13 mm; zone of inhibition at 100 µg/mL [6]: 15 mm

Question: Which zone of inhibition at 100 µg/mL [1] does the source give for `O=C(O)c1cn(C2CC2)c2cc(N3CCNCC3)c(F)cc2c1=O` [CIPROFLOXACIN] here?
Answer: 36 mm

Question: What about the MIC [7] of the same compound?
Answer: 0.06 µg/mL (≈ 0.181 µM)

Question: And the zone of inhibition at 100 µg/mL [2]?
Answer: 19 mm

Question: What about the zone of inhibition at 100 µg/mL [3] of the same compound?
Answer: 38 mm

Question: What about the MIC [8] of the same compound?
Answer: 0.25 µg/mL (≈ 0.754 µM)

Question: And the zone of inhibition at 100 µg/mL [4]?
Answer: 22 mm

Question: And the MIC [9]?
Answer: 12.5 µg/mL (≈ 37.7 µM)

Question: What about the zone of inhibition at 100 µg/mL [5] of the same compound?
Answer: 32 mm

Question: What about the zone of inhibition at 100 µg/mL [6] of the same compound?
Answer: 27 mm

Question: What does the source list for `CNc1nc(N/N=C/c2ccc(C=O)cc2)nc(N(C)C)n1`?
Answer: zone of inhibition at 100 µg/mL [1]: 11 mm; zone of inhibition at 100 µg/mL [2]: 12 mm; zone of inhibition at 100 µg/mL [3]: 10 mm; zone of inhibition at 100 µg/mL [4]: 10 mm; zone of inhibition at 100 µg/mL [5]: 10 mm; zone of inhibition at 100 µg/mL [6]: 12 mm
